We go through one compound from ChEMBL document CHEMBL3758150, “Discovery and SAR of N-(1-((substituted piperidin-4-yl)methyl)-3-methoxypiperidin-4-yl)-2-methoxybenzamide derivatives: 5-Hydroxytryptamine receptor 4 agonist as a potent prokinetic agent” (Eur J Med Chem, 2016).

The target of data set [1] is 5-hydroxytryptamine receptor 4 (Homo sapiens, UniProt Q13639). In words: Displacement of [3H]-GR113808 from human 5-HT4 receptor expressed in African green monkey COS7 cell membranes after 30 mins by liquid scintillation counting analysis. The arrangement: species or system COS-7. The procedure, abridged: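 Membranes from Cos-7 cells expressing human 5-HT4: cells washed in PBS, pelleted, then resuspended in ice-cold 50 mM HEPES pH 7.4 and spun at 40,000 g for 30 min at 4 °C. Nonspecific binding was set with 10 μM 5-HT. IC50 came from linear regression of the displacement curve.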
Chain of 5-hydroxytryptamine receptor 4 (Homo sapiens, UniProt Q13639) (Q13639 whole entry): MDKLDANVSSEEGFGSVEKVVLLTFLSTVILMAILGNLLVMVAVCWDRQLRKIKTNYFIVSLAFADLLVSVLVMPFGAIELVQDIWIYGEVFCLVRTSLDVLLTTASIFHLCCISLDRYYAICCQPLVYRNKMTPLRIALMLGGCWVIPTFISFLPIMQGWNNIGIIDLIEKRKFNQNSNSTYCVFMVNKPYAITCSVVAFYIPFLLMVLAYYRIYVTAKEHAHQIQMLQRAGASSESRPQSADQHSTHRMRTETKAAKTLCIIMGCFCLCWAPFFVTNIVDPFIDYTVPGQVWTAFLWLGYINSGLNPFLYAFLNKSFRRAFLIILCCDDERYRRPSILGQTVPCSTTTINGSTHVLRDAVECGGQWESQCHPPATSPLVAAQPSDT
In general terms: Displacement assays read how much labelled ligand stays bound in the presence of the test substance.

The subject of data set [2] is Rattus norvegicus. In words: Induction of gastric emptying rate in Sprague-Dawley rat at 0.1 mg/kg, po administered prior to feeding measured after 30 mins. The class given is functional, Stomach. The procedure, abridged:
(§1)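 Male Sprague-Dawley rats (220–250 g) were fasted 18 h with free water. A 2 mL semisolid meal was gavaged 50 min after drug, and rats were killed 30 min later. Stomach plus contents were weighed. Gastric emptying (%) = [1 − test stomach weight/0-time control stomach weight] × 100.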

For data set [3], the system named is Rattus norvegicus. In words: Induction of gastric emptying rate in Sprague-Dawley rat at 5 mg/kg, iv administered prior to feeding along with cisplatin injection measured after 40 mins. The format is functional, Stomach. The procedure, abridged:
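Male Sprague-Dawley rats (220–250 g) were fasted 18 h with water available. A 2 mL semisolid meal was given 30 min after drug, together with cisplatin 5 mg/kg i.v. Gastric emptying was determined 40 min later from stomach weights versus 0-time controls: [1 − test/control] × 100.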

The test system of data set [4] is Rattus norvegicus. In words: Induction of gastric emptying rate in Sprague-Dawley rat at 5 mg/kg, iv administered prior to feeding measured after 30 mins. The format is functional, Stomach.
Data set [5] relates to Rattus norvegicus. In words: AUCinfinity in rat at 5 mg/kg, po. The class given is ADME, organism-based. More on the design: dose 5 mg/kg, time infinity, route oral. As to conditions: in vivo.
Data set [6] in a line: Tmax in rat at 5 mg/kg, po. The format is ADME, organism-based. The settings on record: in vivo.
A short description of data set [7]: Half life in rat at 5 mg/kg, po. The format is ADME, organism-based. The settings on record: in vivo.
Data set [8] has as its system Rattus norvegicus. In words: Induction of gastric emptying rate in Sprague-Dawley rat at 0.5 mg/kg, po administered prior to feeding measured after 30 mins. The class given is functional, Stomach. The procedure, abridged: as §1
Data set [9] can be described thus: Cmax in rat at 5 mg/kg, po. The class given is ADME, organism-based. The arrangement: dose 5 mg/kg, route oral. As to conditions: in vivo.
In data set [10] the target is 5-hydroxytryptamine receptor 4 (Rattus norvegicus, UniProt Q62758). In words: Agonist activity at 5-HT4 receptor in rat esophageal thoracic muscularis mucosae assessed as carbachol-induced contraction. The method in brief: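 The distal 1.2 cm of rat esophagus was equilibrated 60 min in Krebs–Henseleit, washed every 15 min, with isometric force recording. Tissue was precontracted with 3 μM carbachol, then given a cumulative relaxation curve to 5-HT. After a wash and 60 min recovery it was recontracted and a test-compound curve run. Potency is relative to 5-HT in the same preparation.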
Chain of 5-hydroxytryptamine receptor 4 (Rattus norvegicus, UniProt Q62758) (Q62758 whole entry): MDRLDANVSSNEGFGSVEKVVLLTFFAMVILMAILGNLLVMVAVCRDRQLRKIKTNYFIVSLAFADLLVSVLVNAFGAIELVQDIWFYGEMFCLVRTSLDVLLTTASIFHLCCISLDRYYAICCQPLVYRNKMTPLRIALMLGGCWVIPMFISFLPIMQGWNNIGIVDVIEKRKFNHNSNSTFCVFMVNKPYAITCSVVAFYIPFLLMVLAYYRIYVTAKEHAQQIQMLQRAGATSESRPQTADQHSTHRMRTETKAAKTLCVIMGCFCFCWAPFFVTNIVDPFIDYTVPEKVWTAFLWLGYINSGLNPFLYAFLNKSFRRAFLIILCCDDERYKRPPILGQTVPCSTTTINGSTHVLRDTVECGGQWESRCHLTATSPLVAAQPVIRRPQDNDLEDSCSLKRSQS

Consider `COc1cc(N)c(Cl)cc1C(=O)N[C@H]1CCN(CC2CCN(C(=O)C(C)C)CC2)C[C@H]1OC` (racemic), for which the IC50 in [1] came out at 134 nM. Also, the Activity was 46.2% in the data set with Rattus norvegicus [2], 58.6% in the data set with Rattus norvegicus [3], 59.1% in the data set with Rattus norvegicus [4] and 46.9% with Rattus norvegicus [8]. Besides, the AUC in the data set on Rattus norvegicus [5] turned out to be 483 ng·h/mL. The Tmax in [6] was determined as 15 min. The half-life in data set [7] was 58.8 min. In addition, the Cmax in data set [9] came out at 572 ng/mL. In [10], the EC50 is 45.7 nM.

A word on the IC50: it is the concentration that gives 50% inhibition. What is called AUC is the area under the concentration-time curve, a measure of exposure. By Tmax is commonly meant the time from dosing to the highest level. By half-life is commonly meant the time in which the quantity being followed falls by half. By Cmax is commonly meant the maximum level reached in the sampled fluid or tissue. The term EC50 denotes the concentration giving half of the maximal effect.
